Reference: ChEMBL document CHEMBL2331135, “New selective carbonic anhydrase IX inhibitors: synthesis and pharmacological evaluation of diarylpyrazole-benzenesulfonamides” (Bioorg Med Chem, 2013)
Calls of active or inactive are those of the source. No cut-off for these calls is given here.

Columns and labels:
[1] = target: Carbonic anhydrase 9 (Homo sapiens, UniProt Q16790); assay: Inhibition of human carbonic anhydrase 9 preincubated for 10 mins by CO2 hydration stopped-flow assay
[2] = system: MDA-MB-231; assay: Potentiation of doxorubicin-induced cytotoxicity against human MDA-MB-231 cells under hypoxic condition at 1 uM after 72 hrs by MTS assay; format: functional, cell-based
Procedure, shortened: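 MDA-MB-231 cells (2×10^3 per well) were seeded in DMEM with 10% FCS, buffered with 22.3 mM bicarbonate, and moved to hypoxia (1% O2, 5% CO2, N2 balance). Cells were then held 72 h at 37 °C under hypoxia. Read-out was MTS, 1 h, A492. IC50 is the doxorubicin concentration giving 50% absorbance reduction. Data come from three independent experiments, six wells each.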

[3] = system: MDA-MB-231; assay: Potentiation of doxorubicin-induced cytotoxicity against human MDA-MB-231 cells under normoxic condition at 1 uM after 72 hrs by MTS assay; format: functional, cell-based
[4] = system: MDA-MB-231; assay: Cytotoxicity against human MDA-MB-231 cells after 72 hrs by MTS assay; details: MDA-MB-231, 72 h
[5] = system: MDA-MB-231; assay: Ratio of IC50 for human MDA-MB-231 cells under hypoxic condition to IC50 for human MDA-MB-231 cells under normoxic condition; format: functional
[6] = organism: Homo sapiens; assay: Selectivity ratio of Ki for human carbonic anhydrase 2 to Ki for human carbonic anhydrase 9
Procedure, shortened: (§1)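 Stopped-flow CO2 hydration assay using 0.2 mM phenol red read at 557 nm, in 10 mM Hepes pH 7.5 with 0.1 M Na2SO4. Substrate was CO2-saturated water at 25 °C. Enzyme and inhibitor were preincubated 10 min at room temperature, testing at least seven inhibitor concentrations, with dilutions going down to 0.01 nM. Ki came from Lineweaver-Burk plots, triplicates averaged. The ratios are hCA I or hCA II Ki divided by hCA IX Ki.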

[7] = organism: Homo sapiens; assay: Selectivity ratio of Ki for human carbonic anhydrase 1 to Ki for human carbonic anhydrase 9; procedure, shortened: as §1
[8] = target: Carbonic anhydrase 2 (Homo sapiens, UniProt P00918); assay: Inhibition of human carbonic anhydrase 2 preincubated for 10 mins by CO2 hydration stopped-flow assay
[9] = target: Carbonic anhydrase 1 (Homo sapiens, UniProt P00915); assay: Inhibition of human carbonic anhydrase 1 preincubated for 10 mins by CO2 hydration stopped-flow assay
Chain of Carbonic anhydrase 1 (P00915 whole entry): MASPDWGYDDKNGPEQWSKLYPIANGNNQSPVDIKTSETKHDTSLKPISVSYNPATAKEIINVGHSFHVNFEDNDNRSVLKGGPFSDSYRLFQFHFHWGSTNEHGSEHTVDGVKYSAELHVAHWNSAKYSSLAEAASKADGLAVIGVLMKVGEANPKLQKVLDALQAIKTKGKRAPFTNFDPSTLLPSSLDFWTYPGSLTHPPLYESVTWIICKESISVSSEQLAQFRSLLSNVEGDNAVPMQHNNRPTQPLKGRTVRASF

| SMILES | Ki [1] [µM] | other results |
| --- | --- | --- |
| COc1cccc2c1C(=O)c1c(O)c3c(c(O)c1C2=O)C[C@@](O)(C(=O)CO)C[C@@H]3O[C@H]1C[C@H](N)[C@H](O)[C@H](C)O1 [DOXORUBICIN] | – | Ratio IC50 [5]: 3 |
| NS(=O)(=O)c1ccc(-n2nc(CO)cc2-c2ccc3c(ccc4ccccc43)c2)cc1 | 1.86 | Ratio Ki [6]: > 5; Ratio Ki [7]: > 5; Ki [8]: > 10 µM; Ki [9]: > 10 µM |
| NS(=O)(=O)c1ccc(-n2nc(-c3ccccc3)cc2CO)cc1 | 0.157 | – |
| NS(=O)(=O)c1ccc(-n2cc(CO)c(-c3ccccc3)n2)cc1 | 0.066 | – |
| COc1ccc2cc(-c3nn(-c4ccc(S(N)(=O)=O)cc4)cc3CO)ccc2c1 | 0.048 | – |
| NS(=O)(=O)c1ccc(-n2nc(CO)cc2-c2cccc3ccccc23)cc1 | 0.254 | – |
| NS(=O)(=O)c1ccc(-n2cc(CO)c(-c3ccc4ccccc4c3)n2)cc1 | 0.049 | – |
| Cc1ccc(-c2cc(CO)nn2-c2ccc(S(N)(=O)=O)cc2)cc1 | – | Ratio Ki [6]: 8; Ratio Ki [7]: 69; Ki [8]: 0.176 µM; Ki [9]: 1.51 µM |
| COc1ccc2cc(-c3cc(CO)nn3-c3ccc(S(N)(=O)=O)cc3)ccc2c1Br | 0.03 | – |
| COc1ccccc1-c1cc(CO)nn1-c1ccc(S(N)(=O)=O)cc1 | 0.032 | – |

More lines, in order of falling Ki [1], values ahead:

| Ki [1] [µM] | SMILES | other results |
| --- | --- | --- |
| 0.031 | NS(=O)(=O)c1cccc(-n2nc(CO)cc2-c2ccccc2)c1 | – |
| 0.029 | COc1ccc2cc(-c3cc(CO)nn3-c3cccc(S(N)(=O)=O)c3)ccc2c1 | – |
| 0.027 | N#Cc1ccc(-c2cc(CO)nn2-c2ccc(S(N)(=O)=O)cc2)cc1 | – |
| 0.027 | NS(=O)(=O)c1ccc(-n2nc(CO)cc2-c2ccc(-c3ccccc3)cc2)cc1 | – |
| 0.027 | NS(=O)(=O)c1ccc(-n2nc(CO)cc2-c2ccccc2)cc1 | – |
| 0.026 | COc1cccc(-c2cc(CO)nn2-c2ccc(S(N)(=O)=O)cc2)c1 | – |
| 0.023 | NS(=O)(=O)c1ccc(-n2nc(CCO)cc2-c2ccccc2)cc1 | – |
| 0.021 | NS(=O)(=O)c1ccc(-n2nc(-c3ccc4ccccc4c3)cc2CO)cc1 | – |
| 0.019 | NS(=O)(=O)c1cccc(-n2nc(CO)cc2-c2ccc3ccccc3c2)c1 | Activity [2]: Active; Activity [3]: inactive; IC50 [4]: > 50 µM |
| 0.019 | COc1ccc2cc(-c3cc(CO)nn3-c3ccc(S(N)(=O)=O)cc3)ccc2c1 | Activity [3]: inactive; IC50 [4]: > 50 µM |
| 0.017 | NS(=O)(=O)c1ccc(-n2nc(CO)cc2-c2ccc3ccccc3c2)cc1 | – |
| 0.015 | NS(=O)(=O)c1ccc(-n2nc(CO)cc2-c2ccc(Br)cc2)cc1 | Activity [2]: Active; Activity [3]: inactive; IC50 [4]: > 50 µM |
| 0.013 | NS(=O)(=O)c1ccc(-n2nc(CO)cc2-c2cccnc2)cc1 | – |
